Results published in ChEMBL document CHEMBL1932985, “Identification of biaryl sulfone derivatives as antagonists of the histamine H₃ receptor: discovery of (R)-1-(2-(4'-(3-methoxypropylsulfonyl)biphenyl-4-yl)ethyl)-2-methylpyrrolidine (APD916)” (Bioorg Med Chem Lett, 2012).
Calls of active or inactive are those of the source. The calls are words filed in the database; no cut-off is given here.

Tests used:
[1] = biological target: Histamine H1 receptor (Homo sapiens) (UniProt P35367); assay: Binding affinity to H1 receptor at 10 uM relative to control
Sequence of Histamine H1 receptor (Homo sapiens) (P35367 whole entry): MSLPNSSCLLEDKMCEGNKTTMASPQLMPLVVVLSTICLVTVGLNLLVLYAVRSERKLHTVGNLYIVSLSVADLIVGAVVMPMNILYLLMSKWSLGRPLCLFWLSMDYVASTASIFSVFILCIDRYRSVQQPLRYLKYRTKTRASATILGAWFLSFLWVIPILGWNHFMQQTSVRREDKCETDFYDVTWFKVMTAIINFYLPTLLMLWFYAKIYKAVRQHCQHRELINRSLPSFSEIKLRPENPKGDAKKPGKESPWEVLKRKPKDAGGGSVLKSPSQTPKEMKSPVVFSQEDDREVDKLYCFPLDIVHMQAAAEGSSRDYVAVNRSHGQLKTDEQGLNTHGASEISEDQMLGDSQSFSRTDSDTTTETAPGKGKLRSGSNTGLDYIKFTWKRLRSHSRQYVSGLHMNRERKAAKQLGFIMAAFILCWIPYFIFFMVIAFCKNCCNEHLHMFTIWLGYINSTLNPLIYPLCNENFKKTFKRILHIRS
Method in brief: (§1)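 Broad binding panel of 80 receptors, including histamine H1, H2 and H4, with compound tested at 10 µM; binding expressed as percent of control.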

Rattus norvegicus [2] = assay: Inhibition of RAMH-induced dipsogenia in Sprague-Dawley rat at 0.6 mg/kg, po administered 30 mins prior to RAMH challenge measured up to 20 mins; type: functional, organism-based; parameters: dose 0.6 mg/kg
Method in brief: (§2)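 Rats given compound orally 0.5 h (or, for duration of action, at selected times up to 6 h) before RAMH 10 mg/kg SC; water consumed over 20 min measured. Screening doses 1 or 0.3 mg/kg PO, also 0.1 mg/kg; duration study at 0.6 mg/kg PO. MED = minimum dose fully inhibiting drinking; means ± SEM.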

Rattus norvegicus [3] = assay: Inhibition of RAMH-induced dipsogenia in Sprague-Dawley rat at 0.6 mg/kg, po administered 1 hr prior to RAMH challenge measured up to 20 mins; type: functional, organism-based; parameters: dose 0.6 mg/kg; method in brief: as §2
Rattus norvegicus [4] = assay: Effect on sleep-awake cycle in EEG/EMG Sprague-Dawley rat model assessed as increase in wakefulness at 0.6 mg/kg, po measured for 2 hrs; type: functional, organism-based; parameters: dose 0.6 mg/kg
Method in brief: (§3)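 Rats with chronically implanted cortical electrodes dosed orally (0.6 mg/kg; dose-response also run) during subjective night, about four hours after lights on; wake time recorded over 8 h versus vehicle and assessed over first 1, 2 and 4 h; means ± SEM.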

Rattus norvegicus [5] = assay: Effect on sleep-awake cycle in EEG/EMG Sprague-Dawley rat model assessed as increase in wakefulness at 0.6 mg/kg, po measured for 4 hrs; type: functional, organism-based; parameters: dose 0.6 mg/kg; method in brief: as §3
Rattus norvegicus [6] = assay: Effect on sleep-awake cycle in EEG/EMG Sprague-Dawley rat model assessed as increase in wakefulness at 0.3 mg/kg, po measured for 2 hrs; type: functional, organism-based; parameters: dose 0.3 mg/kg; method in brief: as §3
[7] = biological target: Histamine H2 receptor (Homo sapiens) (UniProt P25021); assay: Binding affinity to H2 receptor at 10 uM relative to control; method in brief: as §1
Sequence of Histamine H2 receptor (Homo sapiens) (P25021 whole entry): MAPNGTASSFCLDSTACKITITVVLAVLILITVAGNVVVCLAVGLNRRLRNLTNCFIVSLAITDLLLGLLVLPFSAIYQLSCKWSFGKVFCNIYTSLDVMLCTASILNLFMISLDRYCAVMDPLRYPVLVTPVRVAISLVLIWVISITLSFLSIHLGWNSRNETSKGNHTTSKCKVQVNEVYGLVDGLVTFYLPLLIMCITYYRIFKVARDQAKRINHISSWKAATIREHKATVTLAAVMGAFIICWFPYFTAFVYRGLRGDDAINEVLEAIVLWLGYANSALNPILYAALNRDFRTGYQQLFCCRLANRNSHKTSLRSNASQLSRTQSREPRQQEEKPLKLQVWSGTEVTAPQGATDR

[8] = biological target: Histamine H4 receptor (Homo sapiens) (UniProt Q9H3N8); assay: Binding affinity to H4 receptor at 10 uM relative to control; method in brief: as §1
Sequence of Histamine H4 receptor (Homo sapiens) (Q9H3N8 whole entry): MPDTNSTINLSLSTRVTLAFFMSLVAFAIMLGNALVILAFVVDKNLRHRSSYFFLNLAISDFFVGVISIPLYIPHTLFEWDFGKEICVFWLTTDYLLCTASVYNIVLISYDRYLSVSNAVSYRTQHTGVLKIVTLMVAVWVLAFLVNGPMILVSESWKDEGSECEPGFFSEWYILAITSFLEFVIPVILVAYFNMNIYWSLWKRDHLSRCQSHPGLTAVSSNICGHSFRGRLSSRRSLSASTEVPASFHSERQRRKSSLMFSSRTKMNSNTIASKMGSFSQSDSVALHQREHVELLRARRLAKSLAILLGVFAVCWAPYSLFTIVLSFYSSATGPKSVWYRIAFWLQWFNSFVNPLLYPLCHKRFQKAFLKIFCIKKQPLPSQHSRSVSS

Rattus norvegicus [9] = assay: Effect on sleep-awake cycle in EEG/EMG Sprague-Dawley rat model assessed as increase in wakefulness at 0.3 mg/kg, po measured for 1 hr; type: functional, organism-based; parameters: dose 0.3 mg/kg; method in brief: as §3
Rattus norvegicus [10] = assay: Inhibition of RAMH-induced dipsogenia in Sprague-Dawley rat at 0.1 mg/kg, po administered 30 mins prior to RAMH challenge measured up to 20 mins; type: functional, organism-based; parameters: dose 0.1 mg/kg; method in brief: as §2
[11] = Half life in Sprague-Dawley rat at 10 mg/kg, iv by LC-MS/MS analysis; type: ADME, organism-based; parameters: dose 10 mg/kg, route intravenous; details: in vivo
Method in brief: (§4)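 Rat PK after IV and PO dosing; plasma Cmax, Tmax, IV half-life and Vss determined; oral bioavailability from AUCpo/AUCiv. Metabolite exposure determined after a 3 mg/kg PO parent dose.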

[12] = Ratio of drug level in brain to plasma in Sprague-Dawley rat at 10 mg/kg, po and iv after 0.75 to 3 hrs by LC-MS/MS analysis; type: ADME, organism-based; parameters: dose 10 mg/kg, route oral; details: read-out: BPR
Method in brief: (§5)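 Brain (µg/mg) and plasma (µg/mL) levels were measured after oral dosing, with three rats per time point. The b/p ratio was the mean of the nine individual ratios.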

[13] = Oral bioavailability in Sprague-Dawley rat at 10 mg/kg by LC-MS/MS analysis; type: ADME, organism-based; details: in vivo; method in brief: as §4
Rattus norvegicus [14] = assay: Volume of distribution at steady state in Sprague-Dawley rat at 10 mg/kg, po and iv by LC-MS/MS analysis; type: ADME, organism-based; parameters: dose 10 mg/kg, route oral; details: in vivo
Method in brief: (§6)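 Rats were given the compound both IV and PO in a routine PK study. Tmax came from the PO arm and Vss from the IV arm.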

[15] = biological target: Voltage-gated inwardly rectifying potassium channel KCNH2 (Homo sapiens, UniProt Q12809); assay: Inhibition of human ERG by patch-clamp assay
Sequence of Voltage-gated inwardly rectifying potassium channel KCNH2 (Q12809 whole entry): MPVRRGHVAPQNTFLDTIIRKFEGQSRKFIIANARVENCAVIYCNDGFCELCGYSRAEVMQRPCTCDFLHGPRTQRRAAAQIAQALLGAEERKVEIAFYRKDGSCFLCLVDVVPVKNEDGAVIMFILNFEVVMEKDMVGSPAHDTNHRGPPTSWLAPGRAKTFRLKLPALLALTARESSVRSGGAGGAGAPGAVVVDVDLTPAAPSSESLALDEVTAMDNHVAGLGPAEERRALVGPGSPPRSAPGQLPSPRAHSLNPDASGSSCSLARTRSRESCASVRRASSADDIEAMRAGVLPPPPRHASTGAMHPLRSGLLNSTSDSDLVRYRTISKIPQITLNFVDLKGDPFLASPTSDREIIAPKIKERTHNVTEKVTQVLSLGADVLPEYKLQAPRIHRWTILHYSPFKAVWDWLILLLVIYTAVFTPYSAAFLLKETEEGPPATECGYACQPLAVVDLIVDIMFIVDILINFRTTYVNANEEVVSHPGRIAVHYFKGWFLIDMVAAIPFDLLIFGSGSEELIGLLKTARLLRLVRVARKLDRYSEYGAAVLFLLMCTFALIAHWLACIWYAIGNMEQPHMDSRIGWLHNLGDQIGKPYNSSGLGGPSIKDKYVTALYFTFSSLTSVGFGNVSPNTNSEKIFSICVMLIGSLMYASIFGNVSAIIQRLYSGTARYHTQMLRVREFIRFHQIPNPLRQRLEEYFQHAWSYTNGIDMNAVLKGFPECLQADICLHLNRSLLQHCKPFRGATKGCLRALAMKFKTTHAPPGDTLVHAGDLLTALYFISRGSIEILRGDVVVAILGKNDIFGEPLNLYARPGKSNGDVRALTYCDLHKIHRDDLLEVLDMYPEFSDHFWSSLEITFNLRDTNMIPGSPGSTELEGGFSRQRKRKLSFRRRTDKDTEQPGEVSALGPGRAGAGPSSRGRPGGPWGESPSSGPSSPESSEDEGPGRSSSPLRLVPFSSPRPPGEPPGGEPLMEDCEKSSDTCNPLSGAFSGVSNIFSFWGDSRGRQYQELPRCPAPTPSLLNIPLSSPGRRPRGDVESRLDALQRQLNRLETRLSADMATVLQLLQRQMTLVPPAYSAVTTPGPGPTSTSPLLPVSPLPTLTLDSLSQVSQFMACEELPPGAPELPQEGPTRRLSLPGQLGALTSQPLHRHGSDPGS

[16] = Cmax in Sprague-Dawley rat plasma at 10 mg/kg, po and iv by LC-MS/MS analysis; type: ADME, organism-based; parameters: dose 10 mg/kg, route oral; method in brief: as §4
hERG (KCNH2) = hERG (KCNH2) (Homo sapiens, UniProt Q12809); assay: Inhibition of human ERG at 3 uM by patch-clamp assay
Sequence of hERG (KCNH2) (Q12809 whole entry): as above

Histamine H3 receptor = Histamine H3 receptor (Rattus norvegicus, UniProt Q9QYN8); assay: Displacement of N-[3H]-methylhistamine from histamine H3 receptor in rat cortex membranes; type: cell membranes, Membrane
Sequence of Histamine H3 receptor (Q9QYN8 whole entry): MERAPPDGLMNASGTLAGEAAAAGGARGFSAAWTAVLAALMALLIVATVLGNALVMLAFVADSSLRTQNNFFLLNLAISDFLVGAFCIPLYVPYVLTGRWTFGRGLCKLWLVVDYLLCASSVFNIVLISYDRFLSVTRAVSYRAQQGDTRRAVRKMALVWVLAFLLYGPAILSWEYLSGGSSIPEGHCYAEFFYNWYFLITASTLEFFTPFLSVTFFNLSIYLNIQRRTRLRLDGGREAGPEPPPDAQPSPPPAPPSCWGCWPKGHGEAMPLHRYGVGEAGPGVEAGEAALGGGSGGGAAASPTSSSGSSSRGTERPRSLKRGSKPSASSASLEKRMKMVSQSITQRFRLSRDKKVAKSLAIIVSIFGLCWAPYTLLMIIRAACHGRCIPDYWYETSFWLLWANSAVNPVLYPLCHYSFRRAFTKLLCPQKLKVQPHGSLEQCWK

Rattus norvegicus [17] = assay: Inhibition of RAMH-induced dipsogenia in Sprague-Dawley rat at 0.6 mg/kg, po administered 6 hrs prior to RAMH challenge measured up to 20 mins; type: functional; method in brief: as §2
[18] = Tmax in Sprague-Dawley rat at 10 mg/kg, po and iv by LC-MS/MS analysis; type: ADME, organism-based; parameters: dose 10 mg/kg, route oral; details: in vivo; method in brief: as §6
Rattus norvegicus [19] = assay: Inhibition of RAMH-induced dipsogenia in po dosed Sprague-Dawley rat administered 30 mins prior to RAMH challenge measured up to 20 mins; type: functional; details: read-out: MED; method in brief: as §2
[20] = Oral bioavailability in Sprague-Dawley rat at 1 mg/kg by LC-MS/MS analysis; type: ADME, organism-based; details: in vivo; method in brief: as §4
Rattus norvegicus [21] = assay: Volume of distribution at steady state in Sprague-Dawley rat at 1 mg/kg, po and iv by LC-MS/MS analysis; type: ADME, organism-based; parameters: dose 1 mg/kg, route oral; details: in vivo; method in brief: as §6
[22] = Ratio of drug level in brain to plasma in Sprague-Dawley rat at 1 mg/kg, po and iv after 0.75 to 3 hrs by LC-MS/MS analysis; type: ADME, organism-based; parameters: dose 1 mg/kg, route oral; details: read-out: BPR; method in brief: as §5
[23] = Half life in Sprague-Dawley rat at 1 mg/kg, iv by LC-MS/MS analysis; type: ADME, organism-based; parameters: dose 1 mg/kg, route intravenous; details: in vivo; method in brief: as §4
[24] = Tmax in Sprague-Dawley rat at 1 mg/kg, po and iv by LC-MS/MS analysis; type: ADME, organism-based; parameters: dose 1 mg/kg, route oral; details: in vivo; method in brief: as §6
[25] = Cmax in Sprague-Dawley rat plasma at 1 mg/kg, po and iv by LC-MS/MS analysis; type: ADME, organism-based; parameters: dose 1 mg/kg, route oral; method in brief: as §4
[26] = Solubility of the compound in water; type: physicochemical

For `COCCCS(=O)(=O)c1ccc(-c2ccc(CCN3CCC[C@H]3C)cc2)cc1`, the inhibition [1] was under 50%, the inhibition (Rattus norvegicus [2]) was “Active” and the inhibition (Rattus norvegicus [3]) was “Active”. The Activity (Rattus norvegicus [4]) was “Active”, the Activity (Rattus norvegicus [5]) was “inactive” and the Activity (Rattus norvegicus [6]) was “inactive”. The inhibition [7] was under 50%, the inhibition [8] was under 50% and the Activity (Rattus norvegicus [9]) was “Active”. For the same compound, the inhibition (Rattus norvegicus [10]) was “inactive”.

With `COCCS(=O)(=O)c1ccc(-c2ccc(CCN3CCC[C@H]3C)cc2)cc1` the half-life [11] was 42 min, the Kp [12] was 1.73 and the bioavailability [13] was 68.5%. It also gave a Vdss (Rattus norvegicus [14]) of 7.6 L/kg, an IC50 [15] of 7400 nM and a Cmax [16] of 184 ng/mL. For the same compound, the inhibition at 3 µM (hERG (KCNH2)) was 29%, the Ki (Histamine H3 receptor) was 1.4 nM and the inhibition in vivo at 0.6 mg/kg (Rattus norvegicus [17]) was under 20%. For the same compound, the Tmax [18] was 18 min and the minimal effective dose (Rattus norvegicus [19]) was 0.3 mg/kg.

`C[C@@H]1CCCN1CCc1ccc(-c2ccc(S(=O)(=O)Cc3ccccc3)cc2)cc1` showed an inhibition at 3 µM (hERG (KCNH2)) of 95% and a Ki (Histamine H3 receptor) of 0.6 nM.

For `COCCS(=O)(=O)c1ccc(-c2ccc(CCN3CCC[C@@H]3C)cc2)cc1`, the Ki (Histamine H3 receptor) was 13.2 nM.

For `C[C@@H]1CCCN1CCc1ccc(-c2ccc(S(=O)(=O)CCO)cc2)cc1`, the bioavailability [20] was 53.6%, the Vdss (Rattus norvegicus [21]) was 5 L/kg and the Kp [22] was 0.72. For the same compound, the half-life [23] was 192 min, the Tmax [24] was 30 min and the Cmax [25] was 122 ng/mL. The Ki (Histamine H3 receptor) was 1.2 nM and the minimal effective dose (Rattus norvegicus [19]) was 1 mg/kg.

`COCCS(=O)(=O)c1ccc(-c2ccc(CCN3CCC[C@H]3C)cc2)cc1.Cl` showed a solubility [26] of over 30 mg/mL.

Compound `C[C@@H]1CCCN1CCc1ccc(-c2ccc(S(=O)(=O)C3CCCC3)cc2)cc1` has a Ki (Histamine H3 receptor) of 1 nM.

Work on `C[C@@H]1CCCN1CCc1ccc(-c2ccc(S(=O)(=O)C3CCOCC3)cc2)cc1` yielded a Ki (Histamine H3 receptor) of 1.1 nM and a minimal effective dose (Rattus norvegicus [19]) of 1 mg/kg.

With `CC(C)S(=O)(=O)c1ccc(-c2ccc(CCN3CCC[C@H]3C)cc2)cc1` the Ki (Histamine H3 receptor) was 2.65 nM.
